{"data": "Measured values gathered from unrelated publications", "target": "Serine/threonine-protein kinase WNK4 (WNK4, Homo sapiens, UniProt Q96J92)", "note": "Compare with care: the assays were run in different laboratories."}
{"SMILES": "O=C(c1ccc(Nc2ncc(Cl)c(-c3cc4ccccc4s3)n2)cc1)N1CCC(N2CCCC2)CC1", "observed": "binding", "method": "competition with immobilised ligand", "concentration": "1 µM", "remaining binding [%]": 86}
{"SMILES": "CC(=O)N1CCC(c2ccc(C(=O)NC(=N)N)cc2C(F)(F)F)CC1", "observed": "cell-free assay", "method": "competition with immobilised ligand", "concentration": "1 µM", "remaining binding [%]": 100}
{"SMILES": "CNC(=O)[C@@H]1CC[C@@H](n2c(-c3ccc4cnccc4c3)nc3ccc(C(=O)NCc4cccc(C(N)=O)c4)cc32)C1", "observed": "binding", "method": "competition with immobilised ligand", "concentration": "1 µM", "remaining binding [%]": 100}
{"SMILES": "Cc1nc(N2CC[C@@H](O)C2)ncc1-c1cc(C(F)(F)F)cc2[nH]ncc12", "observed": "binding", "method": "competition with immobilised ligand", "concentration": "1 µM", "remaining binding [%]": 95}
{"SMILES": "COc1ncc2cc3ccccc3nc2c1C#N", "observed": "cell-free assay", "method": "competition with immobilised ligand", "concentration": "5 µM", "remaining binding [%]": 80}
{"SMILES": "O=C(Nc1c[nH]nc1C(=O)NC1CCNCC1)c1cc(F)cc(F)c1", "observed": "binding", "method": "competition with immobilised ligand", "concentration": "1 µM", "remaining binding [%]": 100}
{"SMILES": "c1cnn2ncc(-c3ccnc(N4CCC45COC5)n3)c2c1", "observed": "binding", "concentration": "1 µM", "remaining binding [%]": 64}
{"SMILES": "Cc1nc(Cc2cccc(C(F)(F)F)c2)sc1-c1ccc(C(N)=O)nc1", "observed": "cell-free assay", "method": "competition with immobilised ligand", "concentration": "1 µM", "remaining binding [%]": 100}
{"SMILES": "Cc1cnc(Nc2ccc(C(=O)N3CCC(N4CCCC4)CC3)cc2)nc1-c1cc2ccccc2s1", "observed": "binding", "method": "competition with immobilised ligand", "concentration": "1 µM", "remaining binding [%]": 73}
{"SMILES": "C=CC(=O)N1CCC(C(=O)NCC(=O)N2CCN(c3nc(-c4cnc(N)nc4C(F)F)nc(N4CCOCC4)n3)CC2)CC1", "observed": "binding", "method": "competition with immobilised ligand", "concentration": "1 µM", "remaining binding [%]": 92}
{"SMILES": "NS(=O)(=O)c1cc(NC(=O)C2(c3ccccc3Cl)CC2)ccc1Oc1cccc(Cl)c1", "observed": "cell-free assay", "method": "competition with immobilised ligand", "concentration": "1 µM", "remaining binding [%]": 81}
{"SMILES": "CN(c1nccc(-c2cnn3ncccc23)n1)C1CC1", "observed": "binding", "concentration": "1 µM", "remaining binding [%]": 100}
{"SMILES": "Nc1ncc2c(n1)-c1c([nH]c3ccc(C#CC4CC4)cc13)CCCC2", "observed": "binding", "method": "competition with immobilised ligand", "concentration": "1 µM", "remaining binding [%]": 79}
{"SMILES": "CN(C)c1nccc(-c2cnn3ncccc23)n1", "observed": "binding", "concentration": "1 µM", "remaining binding [%]": 59}
{"SMILES": "c1cncc(-c2cccc(Nc3nccc(NC4CCCCC4)n3)c2)c1", "observed": "binding", "method": "competition with immobilised ligand", "concentration": "10 µM", "remaining binding [%]": 100}
{"SMILES": "N[C@@H]1CCN(c2nccc(-c3cnn4ncccc34)n2)C1", "observed": "binding", "concentration": "1 µM", "remaining binding [%]": 100}
{"SMILES": "O=C(Nc1cccnn1)N1CC(C/C=C/c2cncc(Oc3ccc(C(F)(F)F)cn3)n2)C1", "observed": "cell-free assay", "method": "competition with immobilised ligand", "concentration": "1 µM", "remaining binding [%]": 0}
{"SMILES": "CC1CCCN1c1nccc(-c2cnn3ncccc23)n1 (stereo not drawn)", "observed": "binding", "concentration": "1 µM", "remaining binding [%]": 100}
{"SMILES": "CC1=C(C#N)[C@@H](c2ccc3[nH]nc(C)c3c2)C(C#N)=C(c2ccc(Cl)cc2)N1", "observed": "cell-free assay", "method": "competition with immobilised ligand", "concentration": "1 µM", "remaining binding [%]": 100}
{"SMILES": "C[C@@H]1CCN(c2nccc(-c3cnn4ncccc34)n2)C1", "observed": "binding", "concentration": "1 µM", "remaining binding [%]": 100}
{"SMILES": "O=C(NCCCN1CCOCC1)c1ccc(Nc2ncc(Cl)c(-c3ccc(Cl)s3)n2)cc1", "observed": "binding", "method": "competition with immobilised ligand", "concentration": "1 µM", "remaining binding [%]": 99}
